Activity calls are given as the source filed them. No cut-off for these calls is given here.
Legend:
Type in all cases: functional, organism-based
[1] = species on record: Mus musculus; experiment: Induction of IL-12(p40) secretion in C57BL/6 mouse
Method in brief: (§1)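 Mice dosed by intranasal instillation and killed after 24 h; bronchoalveolar lavage collected five times with PBS plus 3 mM EDTA; lavage fluid measured for a panel of 21 chemokines and cytokines.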

[2] = species on record: Mus musculus; experiment: Induction of IFN-gamma secretion in C57BL/6 mouse; method in brief: as §1
[3] = species on record: Mus musculus; experiment: Induction of IL-13 secretion in C57BL/6 mouse; method in brief: as §1
[4] = species on record: Mus musculus; experiment: Induction of IL1-beta secretion in C57BL/6 mouse; method in brief: as §1
[5] = species on record: Mus musculus; experiment: Induction of IL-9 secretion in C57BL/6 mouse; method in brief: as §1
[6] = species on record: Mus musculus; experiment: Induction of IL-17 secretion in C57BL/6 mouse; method in brief: as §1
[7] = species on record: Mus musculus; experiment: Induction of MIP-1beta secretion in C57BL/6 mouse; method in brief: as §1
[8] = species on record: Mus musculus; experiment: Induction of IL-5 secretion in C57BL/6 mouse; method in brief: as §1
[9] = species on record: Mus musculus; experiment: Induction of IL-6 secretion in C57BL/6 mouse; method in brief: as §1
[10] = species on record: Mus musculus; experiment: Induction of IL-10 secretion in C57BL/6 mouse; method in brief: as §1
[11] = species on record: Mus musculus; experiment: Induction of IL-3 secretion in C57BL/6 mouse; method in brief: as §1
[12] = species on record: Mus musculus; experiment: Immunostimulatory activity in C57BL/6 mouse assessed as recruitment of inflammatory cells into bronchoalveolar spaces; conditions: Lung
Method in brief: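 Compound given to mice by intranasal instillation; animals killed 24 h later and lungs lavaged five times with PBS containing 3 mM EDTA; total and differential inflammatory cell counts determined in the bronchoalveolar lavage.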

[13] = species on record: Mus musculus; experiment: Induction of KC secretion in C57BL/6 mouse; method in brief: as §1
[14] = species on record: Mus musculus; experiment: Induction of RNATES secretion in C57BL/6 mouse; method in brief: as §1
[15] = species on record: Mus musculus; experiment: Induction of IL-2 secretion in C57BL/6 mouse; method in brief: as §1
[16] = species on record: Mus musculus; experiment: Induction of TNFalpha secretion in C57BL/6 mouse; method in brief: as §1
[17] = species on record: Mus musculus; experiment: Induction of MCP-1 secretion in C57BL/6 mouse; method in brief: as §1
[18] = species on record: Mus musculus; experiment: Induction of VEGF secretion in C57BL/6 mouse; method in brief: as §1
[19] = species on record: Mus musculus; experiment: Induction of IL-4 secretion in C57BL/6 mouse; method in brief: as §1
[20] = species on record: Mus musculus; experiment: Induction of GM-CSF secretion in C57BL/6 mouse; method in brief: as §1
[21] = species on record: Mus musculus; experiment: Induction of IL-1alpha secretion in C57BL/6 mouse; method in brief: as §1

Nc1nc2ncn([C@@H]3O[C@@H]4COP(=O)(O)O[C@@H]5[C@H](O)[C@@H](n6cnc7nc(N)[nH]c(=O)c76)O[C@H]5COP(=O)(O)O[C@H]4[C@H]3O)c2c(=O)[nH]1
Activity [1]: Dose-dependent effect
Activity [2]: inactive
Activity [3]: inactive
Activity [4]: Dose-dependent effect
Activity [5]: inactive
Activity [6]: inactive
Activity [7]: Dose-dependent effect
Activity [8]: inactive
Activity [9]: Dose-dependent effect
Activity [10]: inactive
Activity [11]: inactive
Activity [12]: Dose-dependent effect
Activity [13]: Dose-dependent effect
Activity [14]: Dose-dependent effect
Activity [15]: inactive
Activity [16]: Dose-dependent effect
Activity [17]: Dose-dependent effect
Activity [18]: inactive
Activity [19]: inactive
Activity [20]: inactive
Activity [21]: inactive

Reference: ChEMBL document CHEMBL1152214, “Synthesis and immunostimulatory properties of the phosphorothioate analogues of cdiGMP” (Bioorg Med Chem Lett, 2008)
